Assay results from ChEMBL document CHEMBL2346663 (J Med Chem, 2013).

How the values were obtained:
[1] = target: Sodium-dependent serotonin transporter (Homo sapiens, UniProt P31645); assay: Inhibition of serotonin reuptake at human SERT expressed in HEK293 cells coexpressing macrophage scavenger receptor; format: cell-based
In short: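 HEK-293 MSR cells grown in DMEM with 10% FCS, penicillin/streptomycin and 6 µg/mL Geneticin at 37 °C and 5% CO2. Cells transfected with a pcDNA3.1 human SERT plasmid and assayed for [3H]5-HT uptake.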

[2] = target: T1, Myeloperoxidase (Homo sapiens, UniProt P05164); assay: Inhibition of human recombinant MPO-mediated taurine chlorination after 5 mins by microplate assay; format: single protein
T1 sequence (P05164 whole entry): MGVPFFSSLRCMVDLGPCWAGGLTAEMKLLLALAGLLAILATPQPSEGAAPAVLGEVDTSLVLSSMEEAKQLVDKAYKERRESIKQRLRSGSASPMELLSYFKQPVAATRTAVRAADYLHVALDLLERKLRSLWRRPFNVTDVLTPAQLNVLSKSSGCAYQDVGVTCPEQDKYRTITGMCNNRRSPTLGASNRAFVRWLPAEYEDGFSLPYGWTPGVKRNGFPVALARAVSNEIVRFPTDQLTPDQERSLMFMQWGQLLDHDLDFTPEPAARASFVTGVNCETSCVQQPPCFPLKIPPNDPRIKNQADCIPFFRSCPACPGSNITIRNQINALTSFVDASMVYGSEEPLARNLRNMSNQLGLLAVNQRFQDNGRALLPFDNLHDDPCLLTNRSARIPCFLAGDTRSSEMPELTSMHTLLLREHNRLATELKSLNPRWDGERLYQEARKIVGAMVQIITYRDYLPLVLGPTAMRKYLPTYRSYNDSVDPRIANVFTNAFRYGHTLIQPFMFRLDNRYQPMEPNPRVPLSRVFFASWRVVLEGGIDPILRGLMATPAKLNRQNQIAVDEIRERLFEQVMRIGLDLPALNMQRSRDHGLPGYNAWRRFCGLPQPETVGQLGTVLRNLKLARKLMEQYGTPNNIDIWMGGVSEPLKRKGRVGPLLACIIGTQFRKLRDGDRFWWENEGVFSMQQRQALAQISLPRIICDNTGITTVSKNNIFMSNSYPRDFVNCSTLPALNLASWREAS
In short: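 Recombinant MPO (40 nM) in 10 mM phosphate pH 7.4 with 300 mM NaCl and 15 mM taurine, inhibitor up to 20 µM, 37 °C. Started with H2O2 (100 µM), stopped after 5 min with catalase. Taurine chloramine measured with thionitrobenzoic acid at 412 nm. IC50 taken from the absorbance–concentration curve; no H2O2 set as 100% inhibition, no inhibitor as 0%.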

[3] = target: T1, Myeloperoxidase; assay: Inhibition of human recombinant MPO-mediated LDL oxidation after 5 mins by ELISA
In short: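 Recombinant MPO (1 µg/mL) with human plasma LDL (1000 µg/mL; ultracentrifuged fraction 1.019–1.067 g/mL, desalted in PBS) in PBS pH 7.2 with 4 mM HCl and test compound at several concentrations. Reaction started with 100 µM H2O2 at 37 °C and stopped after 5 min on ice. Oxidized LDL read by ELISA: 200 ng/well LDL coated, Mab AG9 antibody, alkaline phosphatase anti-mouse IgG, p-nitrophenyl phosphate, A405 corrected at 655 nm.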

[4] = species on record: Homo sapiens; assay: Selectivity ratio of Ki for human SERT to IC50 for human recombinant MPO-mediated LDL oxidation
In short: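 Ratio of two measured values. Recombinant human MPO (1 µg/mL) oxidised LDL (1000 µg/mL) in PBS pH 7.2 with 4 mM HCl and 100 µM H2O2 at 37 °C for 5 min. Oxidised LDL was detected by ELISA with Mab AG9 at 405 nm to give the IC50. hSERT was transiently expressed in HEK-293 MSR cells and assayed by [3H]5-HT uptake.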

[5] = system: Rattus norvegicus; assay: Toxicity in Wistar Han rat at 1 to 10 mg/kg, ip; format: organism-based; design: dose 1-10 mg/kg, route intraperitoneal; details: in vivo
In short: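 Male Wistar Han rats (~285 g), 3 per group, received a single i.p. injection of 1 or 10 mg/kg in alcohol/water 1:3 (v/v), with vehicle controls. Physical and clinical signs were recorded daily for 4 days, followed by exsanguination and gross necropsy.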

[6] = system: Rattus norvegicus; assay: Toxicity in Wistar Han rat assessed as prostarted posture at 100 mg/kg, ip after 24 hrs; format: organism-based; design: dose 100 mg/kg, route intraperitoneal; details: in vivo
In short: (§1)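 Male Wistar Han rats (~285 g), 3 per group, given one i.p. dose in 2 ml alcohol/water 1:3 (v/v); vehicle-only controls. Doses were 10 or 100 mg/kg, or 1, 10 or 100 mg/kg, depending on the compound. Clinical signs recorded daily. Rats killed by exsanguination after 4 days, with gross organ examination at necropsy.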

[7] = system: Rattus norvegicus; assay: Toxicity in Wistar Han rat assessed as macroscopic kidney lesions at 1 to 100 mg/kg, ip by necropsic analysis; format: organism-based; design: dose 1-100 mg/kg, route intraperitoneal; details: in vivo
In short: (§2)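 Male Wistar Han rats (~285 g), 3 per group, received a single i.p. dose of 1, 10 or 100 mg/kg in alcohol/water 1:3 (v/v), with vehicle controls. Clinical signs were recorded daily. After 4 days, rats were killed by exsanguination, and liver, kidney, heart and muscle were examined grossly at necropsy.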

[8] = system: Rattus norvegicus; assay: Toxicity in Wistar Han rat assessed as occurrence of piloerection at 100 mg/kg, ip after 24 hrs; format: organism-based; design: dose 100 mg/kg, route intraperitoneal; details: in vivo; in short: as §1
[9] = system: Rattus norvegicus; assay: Toxicity in Wistar Han rat assessed as macroscopic liver lesions at 1 to 100 mg/kg, ip by necropsic analysis; format: organism-based; design: dose 1-100 mg/kg, route intraperitoneal; details: in vivo; in short: as §2
[10] = system: Rattus norvegicus; assay: Toxicity in Wistar Han rat assessed as macroscopic muscle lesions at 1 to 100 mg/kg, ip by necropsic analysis; format: organism-based, Muscle tissue; design: dose 1-100 mg/kg, route intraperitoneal; details: in vivo; in short: as §2
[11] = system: Rattus norvegicus; assay: Toxicity in Wistar Han rat assessed as mortality at 1 to 100 mg/kg, ip; format: organism-based; design: dose 1-100 mg/kg, route intraperitoneal; details: in vivo
[12] = system: Rattus norvegicus; assay: Toxicity in Wistar Han rat assessed as macroscopic heart lesions at 1 to 100 mg/kg, ip by necropsic analysis; format: organism-based; design: dose 1-100 mg/kg, route intraperitoneal; details: in vivo; in short: as §2
[13] = system: Rattus norvegicus; assay: Toxicity in Wistar Han rat at 10 mg/kg, ip; format: organism-based; design: dose 10 mg/kg, route intraperitoneal; details: in vivo; in short: as §1
[14] = system: Rattus norvegicus; assay: Toxicity in Wistar Han rat assessed as paralysis of hind limbs at 100 mg/kg, ip after 48 hrs; format: organism-based, Hindlimb; design: dose 100 mg/kg, route intraperitoneal; details: in vivo; in short: as §1
[15] = system: Rattus norvegicus; assay: Toxicity in Wistar Han rat assessed as occurrence of piloerection at 100 mg/kg, ip after 48 hrs; format: organism-based; design: dose 100 mg/kg, route intraperitoneal; details: in vivo; in short: as §1
[16] = system: Rattus norvegicus; assay: Toxicity in Wistar Han rat assessed as occurrence of macroscopic liver lesions at 100 mg/kg, ip by necropsic analysis; format: organism-based; design: dose 100 mg/kg, route intraperitoneal; details: in vivo; in short: as §1
[17] = system: Rattus norvegicus; assay: Toxicity in Wistar Han rat assessed as mortality at 10 to 100 mg/kg, ip after 4 days; format: organism-based; design: dose 10-100 mg/kg, route intraperitoneal; details: in vivo, 96 h

Sodium-dependent serotonin transporter, sequence (P31645 whole entry): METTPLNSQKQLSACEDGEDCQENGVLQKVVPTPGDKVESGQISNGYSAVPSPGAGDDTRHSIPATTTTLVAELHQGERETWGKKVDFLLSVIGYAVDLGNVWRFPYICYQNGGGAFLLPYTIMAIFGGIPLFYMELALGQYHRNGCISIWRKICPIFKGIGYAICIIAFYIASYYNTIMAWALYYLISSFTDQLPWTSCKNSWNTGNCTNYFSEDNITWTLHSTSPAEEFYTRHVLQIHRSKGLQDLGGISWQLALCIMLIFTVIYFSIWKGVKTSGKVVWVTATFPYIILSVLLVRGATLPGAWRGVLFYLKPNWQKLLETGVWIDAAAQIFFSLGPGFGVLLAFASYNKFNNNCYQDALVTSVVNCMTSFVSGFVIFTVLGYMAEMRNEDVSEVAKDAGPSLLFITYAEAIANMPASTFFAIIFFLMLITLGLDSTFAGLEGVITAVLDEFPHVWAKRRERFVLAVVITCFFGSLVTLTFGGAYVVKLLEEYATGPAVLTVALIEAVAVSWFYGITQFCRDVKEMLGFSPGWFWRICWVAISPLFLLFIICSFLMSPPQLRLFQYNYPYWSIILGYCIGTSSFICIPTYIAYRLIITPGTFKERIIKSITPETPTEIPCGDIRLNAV

Row | SMILES | Ki ([1]; read-out: Ki) | IC50 ([2]; read-out: IC50) | Ratio [4] | IC50 ([3]; read-out: IC50) | also measured
1 | NCCCc1c[nH]c2ccc(C(=O)O)cc12 | – | – | – | – | Ki ([1]; hek293): Not Active; IC50 [2]: Not Active; IC50 [3]: Not Active
2 | Fc1ccc2[nH]cc(CCCNCc3ccccc3)c2c1 | 53 nM | 13 nM | 4.1 | 30 nM | –
3 | CCCc1c[nH]c2ccc(F)cc12 | – | > 100 nM | – | > 100 nM | Ki ([1]; hek293): Not Active
4 | N#CSCCCc1c[nH]c2ccc(F)cc12 | – | – | 42 | – | –
5 | CCSCCc1c[nH]c2ccc(F)cc12 | – | > 100 nM | – | > 100 nM | Ki ([1]; hek293): Not Active
6 | NCCSCCc1c[nH]c2ccc(F)cc12 | 2.3 nM | – | 0.6 | – | –
7 | N#CCCCc1c[nH]c2ccc(F)cc12 | 184 nM | 63 nM | 2.9 | 72 nM | –
8 | Fc1ccc2[nH]cc(CCCN3CCN(c4ccccc4)CC3)c2c1 | 36 nM | 22 nM | 1.6 | 60 nM | –
9 | NC(=O)CCCCc1c[nH]c2c(F)cccc12 | – | 34 nM | – | 44 nM | –
10 | NC(=O)CCCCc1c[nH]c2ccc(F)cc12 | – | 39 nM | – | 43 nM | –
11 | NCCCCc1c[nH]c2ccc(C(=O)O)cc12 | – | – | – | – | Ki ([1]; hek293): Not Active; IC50 [2]: Not Active; IC50 [3]: Not Active
12 | CCSCCCc1c[nH]c2ccc(F)cc12 | – | > 100 nM | – | > 100 nM | Ki ([1]; hek293): Not Active
13 | OCCNCCc1c[nH]c2ccc(F)cc12 | 10 nM | 10 nM | 1 | 31 nM | –
14 | N[C@@H](Cc1ccc(O)cc1)C(=O)O [TYROSINE] | – | – | – | – | IC50 [2]: Not Active
15 | N#CCCCc1c[nH]c2ccc(C(=O)O)cc12 | – | – | – | – | Ki ([1]; hek293): Not Active; IC50 [2]: Not Active; IC50 [3]: Not Active
16 | NCC(N)CCc1c[nH]c2ccc(F)cc12 (stereo not given) | 12 nM | 60 nM | 0.2 | 26 nM | –

Row | SMILES | Ki ([1]; read-out: Ki) | IC50 ([2]; read-out: IC50) | Ratio [4] | IC50 ([3]; read-out: IC50) | also measured
17 | CCN(CCc1c[nH]c2ccc(F)cc12)S(C)(=O)=O | – | – | 12 | – | –
18 | NC(=O)CCc1c[nH]c2ccc(F)cc12 | – | 132 nM | – | 34 nM | –
19 | NCCCCc1c[nH]c2c(F)cccc12 | 8 nM | – | 1.3 | – | –
20 | CCN(CCCc1c[nH]c2ccc(F)cc12)S(C)(=O)=O | 12 nM | 37 nM | 0.3 | – | –
21 | NC(=O)CCCc1c[nH]c2ccc(F)cc12 | – | 18 nM | 35 | – | Activity [5]: Non-toxic; Activity [6]: Toxic; Activity [7]: Non-toxic; Activity [8]: Toxic; Activity [9]: Non-toxic; Activity [10]: Non-toxic; Activity [11]: Non-toxic; Activity [12]: Non-toxic
22 | NC(=O)CCc1c[nH]c2c(F)cccc12 | – | 271 nM | – | 64 nM | –
23 | NCCSCCCc1c[nH]c2ccc(F)cc12 | 0.9 nM | 35 nM | 0.02 | – | –
24 | NCCSCCc1c[nH]c2c(F)cccc12 | 24 nM | – | 8 | – | Activity [13]: Non-toxic; Activity [14]: Toxic; Activity [15]: Toxic; Activity [16]: Toxic; Activity [17]: Non-toxic
25 | OCCNCCCc1c[nH]c2ccc(F)cc12 | 62 nM | 10 nM | 6.2 | 43 nM | –
26 | NCCCc1c[nH]c2c(F)cccc12 | 24 nM | 24 nM | 1 | 26 nM | –
27 | CCNC(=O)CCCc1c[nH]c2ccc(F)cc12 | – | 182 nM | – | 243 nM | –
28 | NCCc1c[nH]c2ccccc12 [TRYPTAMINE] | – | 770 nM | – | – | –
29 | NCCc1c[nH]c2c(F)cccc12 | 29 nM | 29 nM | 1 | 28 nM | –
30 | NCCSCCCc1c[nH]c2c(F)cccc12 | 539 nM | > 100 nM | – | > 100 nM | –
31 | NCCc1c[nH]c2ccc(O)cc12 [SEROTONIN] | – | – | – | – | IC50 [2]: Not Active
